Experiments:
Hepatitis B virus = experiment: Antiviral activity against Hepatitis B virus (HBV) in 2.2.15 cells; type: functional, organism-based; details: HepG2 2.2.15
[1] = In vitro cytotoxicity against PBM cells; type: functional, cell-based, Homo sapiens
Vero [2] = experiment: (§1) In vitro cytotoxicity against Vero cells; type: functional, cell-based, Chlorocebus sabaeus
CCRF-CEM [3] = experiment: In vitro cytotoxicity against CEM cells; type: functional, cell-based, Homo sapiens
[4] = system: Human immunodeficiency virus 1; experiment: Antiviral activity against Immunodeficiency virus type-1 (HIV-1) in peripheral blood mononuclear cells; type: functional, organism-based
Procedure, shortened: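 HIV-1 infection of human peripheral blood mononuclear (PBM) cells; EC50 reported in µM.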

CCRF-CEM [5] = experiment: In vitro cytotoxicity againstCEM cells; type: functional, cell-based; details: Homo sapiens
Vero [6] = experiment: as §1; type: functional, cell-based; details: Chlorocebus sabaeus
[7] = system: Human immunodeficiency virus 1; experiment: (§2) Anti HIV activity against cloned FTC-sensitive mutant xxBRU HIV-1; type: functional, organism-based
[8] = Fold increase expressed as ratio of EC50 from M184V virus to that from xxBRU virus; type: functional
[9] = system: Human immunodeficiency virus 1; experiment: (§3) Anti HIV activity against cloned FTC/3TC-resistant mutant M184V HIV-1; type: functional
[10] = system: Human immunodeficiency virus 1; experiment: as §2; type: functional
[11] = Fold increase expressed as ratio of EC90 from M184V virus to that from xxBRU virus; type: functional
[12] = system: Human immunodeficiency virus 1; experiment: as §3; type: functional, organism-based

Compound	EC50 (Hepatitis B virus) [µM]	IC50 ([1]; Homo sapiens, PBMC) [µM]	IC50 (Vero [2]; Chlorocebus sabaeus, Vero) [µM]	IC50 (CCRF-CEM [3]; Homo sapiens, CCRF-CEM) [µM]	EC50 ([4]; Human immunodeficiency virus 1) [µM]	EC50 [4] [µM]	other results
OC[C@H]1O[C@H](n2cnc3c(O)ncnc32)C[Se]1	> 10	> 100	> 100	> 100	> 100	–	–
Nc1nc(=O)n([C@H]2C[Se][C@@H](CO)O2)cc1F (stereo in doubt; (+))	–	–	–	–	–	41.9	–
Nc1nc(O)c2ncn([C@@H]3C[Se][C@@H](CO)O3)c2n1	> 10	> 100	> 100	> 100	> 100	–	–
Nc1nc(=O)n([C@@H]2C[Se][C@@H](CO)O2)cc1F (stereo in doubt; (-))	–	> 100	> 100	> 100	–	6.4	–
Cc1cn([C@@H]2C[Se][C@@H](CO)O2)c(=O)[nH]c1=O	> 10	> 100	> 100	> 100	> 100	–	–
O=c1ccn([C@H]2C[Se][C@@H](CO)O2)c(=O)[nH]1	> 10	> 100	–	–	> 100	–	IC50 (CCRF-CEM [5]): > 100 µM; IC50 (Vero [6]): > 100 µM
Cc1cn([C@H]2C[Se][C@@H](CO)O2)c(=O)[nH]c1=O	> 10	> 100	> 100	> 100	> 10	–	–
Nc1ncnc2c1ncn2[C@H]1C[Se][C@@H](CO)O1	> 10	> 100	> 100	> 100	> 50	–	–
Nc1nc(=O)n([C@H]2C[Se][C@@H](CO)O2)cc1F (stereo in doubt; (-))	–	–	–	–	–	0.2	–
Nc1nc(O)c2ncn([C@H]3C[Se][C@@H](CO)O3)c2n1	> 10	> 100	> 100	> 100	28.9	–	–
Nc1ccn([C@H]2C[Se][C@@H](CO)O2)c(=O)n1 (stereo in doubt; (-))	–	–	–	–	–	0.9	EC50 [7]: 110 nM; FI [8]: >455; EC90 [9]: > 50 µM; EC90 [10]: 0.95 µM; FI [11]: >53; EC50 [12]: > 50 µM
OC[C@H]1O[C@@H](n2cnc3c(O)ncnc32)C[Se]1	> 10	> 100	> 100	> 100	> 100	–	–
Nc1ncnc2c1ncn2[C@@H]1C[Se][C@@H](CO)O1	> 10	> 100	> 100	> 100	> 100	–	–
Nc1ccn([C@H]2C[Se][C@@H](CO)O2)c(=O)n1 (stereo in doubt; (+))	–	–	–	–	–	3.4	EC50 [7]: 8620 nM; IC50 ([1]; pbm): 100 µM; FI [8]: >6; IC50 (Vero [2]; vero): 100 µM; IC50 (CCRF-CEM [3]; ccrf-cem): 100 µM; EC90 [9]: 50 µM; EC90 [10]: 35.1 µM; FI [11]: >1; EC50 [12]: 50 µM
Nc1nc(=O)n([C@H]2C[Se][C@@H](CO)O2)cc1F (racemic)	1.2	> 100	> 100	> 100	–	0.73	–
Nc1nc(=O)n([C@@H]2C[Se][C@@H](CO)O2)cc1F (stereo in doubt; 10d)	> 10	–	–	–	–	57.1	–
Nc1ccn([C@H]2C[Se][C@@H](CO)O2)c(=O)n1 (stereo in doubt; 9c)	1.2	> 100	> 100	> 100	–	2.7	EC50 [7]: 1840 nM; FI [8]: 59; EC90 [9]: 337 µM; EC90 [10]: 6.9 µM; FI [11]: 49; EC50 [12]: 108 µM
Nc1nc(=O)n([C@@H]2C[Se][C@@H](CO)O2)cc1F (stereo in doubt; (+))	–	–	–	–	–	95.3	–
Nc1ccn([C@@H]2C[Se][C@@H](CO)O2)c(=O)n1	–	> 100	> 100	> 100	> 100	–	–
Nc1ccn([C@@H]2CS[C@H](CO)O2)c(=O)n1 [LAMIVUDINE]	0.008	> 100	> 100	> 100	0.07	–	–
O=c1ccn([C@@H]2C[Se][C@@H](CO)O2)c(=O)[nH]1	> 10	> 100	> 100	> 100	101	–	–

Source: ChEMBL document CHEMBL1133470, “Synthesis and antiviral activity of oxaselenolane nucleosides” (J Med Chem, 2000)
